One assay relates to Staphylococcus aureus. Description: Antibacterial activity against Staphylococcus aureus after 18 hrs by broth microdilution method. The class given is functional. In a few lines: (§1)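 Broth microdilution; compounds dissolved in DMSO (10 mg in 1 mL), serially diluted in Mueller-Hinton medium to 0.2–100 µg/mL. MIC taken as lowest concentration giving no visible growth. DMSO solvent control at matching dilutions.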
On the technique in general: Dilution methods test growth across graded concentrations, often in twofold steps.

A further assay relates to Escherichia coli. Description: Antibacterial activity against Escherichia coli after 18 hrs by broth microdilution method. The class given is functional. In a few lines: as §1
The subject of assay [1] is Mycobacterium tuberculosis. Description: Inhibition of Mycobacterium tuberculosis His6-tagged InhA expressed in Escherichia coli BL21 using trans-2-dodecenoyl-coA as substrate at 50 uM.

The text below walks through data of ChEMBL document CHEMBL3745673, “Synthesis, antimycobacterial screening and ligand-based molecular docking studies on novel pyrrole derivatives bearing pyrazoline, isoxazole and phenyl thiourea moieties” (Eur J Med Chem, 2016).

Values after ≈ are worked out from the molar mass of the structure shown. Active and inactive are the calls of the source.

For orientation: MIC means the smallest concentration in the dilution series that meets the test's criterion for growth inhibition. A high value points to a need for much substance. As for `Clc1ccc(-c2cc(-c3ccc(-n4cccc4)cc3)on2)cc1`, the MIC with Staphylococcus aureus and with Escherichia coli was 25 mg/L (≈ 77.9 µM) in each case.

For `COc1ccc(/C=C/C(=O)c2ccc(-n3cccc3)cc2)cc1OC`, the MIC against Staphylococcus aureus and in the assay on Escherichia coli was 12.5 mg/L (≈ 37.5 µM) in each case.

Regarding `O=C(/C=C/c1ccco1)c1ccc(-n2cccc2)cc1`, the MIC against Staphylococcus aureus and in the assay on Escherichia coli was 25 mg/L (≈ 95 µM) in each case.

`CC(=O)N1N=C(c2ccc(-n3cccc3)cc2)CC1c1ccco1` (configuration not stated): the MIC came to 50 mg/L (≈ 157 µM) with Staphylococcus aureus and 100 mg/L (≈ 313 µM) against Escherichia coli.

For orientation: inhibition means the share of the control response that was lost under treatment. Take `Cc1ccc(C)n1-c1ccccc1NC(=S)Nc1ccc(Cl)cc1`: the minimum inhibitory concentration (MIC) against Staphylococcus aureus and in the assay on Escherichia coli was 0.2 mg/L (≈ 0.562 µM) throughout. Moreover, the inhibition entry in assay [1] is “inactive”.

As for `O=C(/C=C/c1ccccc1Cl)c1ccc(-n2cccc2)cc1`, the figures for the MIC with Staphylococcus aureus and in the assay on Escherichia coli were 25 mg/L (≈ 81.2 µM) and 50 mg/L (≈ 162 µM), respectively.

Consider `CC(=O)N1N=C(c2ccc(-n3cccc3)cc2)CC1c1ccccc1` (configuration not stated), for which the MIC in the assay on Staphylococcus aureus and against Escherichia coli was 50 mg/L (≈ 152 µM) in each case.

`c1ccc(Oc2cccc(-c3cc(-c4ccc(-n5cccc5)cc4)on3)c2)cc1`: the minimal inhibitory concentration (MIC) in the assay with Staphylococcus aureus and in the assay with Escherichia coli was 50 mg/L (≈ 132 µM) each time.

As to `CC(=O)N1N=C(c2ccc(-n3cccc3)cc2)CC1c1ccc(Cl)cc1Cl` (configuration not stated), the figures for the MIC in the assay with Staphylococcus aureus and in the assay on Escherichia coli were 50 mg/L (≈ 126 µM) and 25 mg/L (≈ 62.8 µM), respectively.

With `CC(=O)N1N=C(c2ccc(-n3cccc3)cc2)CC1c1cccc(Cl)c1Cl` (configuration not stated), the figures for the MIC in the assay with Staphylococcus aureus and in the assay with Escherichia coli were 25 mg/L (≈ 62.8 µM) and 50 mg/L (≈ 126 µM), respectively.

Consider `CC(=O)N1N=C(c2ccc(-n3cccc3)cc2)CC1c1cccc(Br)c1` (configuration not stated), for which the minimum inhibitory concentration (MIC) against Staphylococcus aureus amounted to 50 mg/L (≈ 122 µM); with Escherichia coli it was 25 mg/L (≈ 61.2 µM).

`Clc1cccc(Cl)c1-c1cc(-c2ccc(-n3cccc3)cc2)on1`: the results for the MIC against Staphylococcus aureus and against Escherichia coli were 25 mg/L (≈ 70.4 µM) and 50 mg/L (≈ 141 µM), respectively.

Regarding `COc1ccc(C2CC(c3ccc(-n4cccc4)cc3)=NN2C(C)=O)c(OC)c1` (configuration not stated), the minimal inhibitory concentration (MIC) with Staphylococcus aureus amounted to 25 mg/L (≈ 64.2 µM); against Escherichia coli, 12.5 mg/L (≈ 32.1 µM).

Regarding `O=C(/C=C/c1c(Cl)cccc1Cl)c1ccc(-n2cccc2)cc1`, the MIC in the assay on Staphylococcus aureus is 25 mg/L (≈ 73.1 µM); against Escherichia coli, 50 mg/L (≈ 146 µM).

For the compound `O=C(/C=C/c1ccccc1)c1ccc(-n2cccc2)cc1`, the minimum inhibitory concentration (MIC) against Staphylococcus aureus and with Escherichia coli was 25 mg/L (≈ 91.5 µM) in each case.

For `Cc1ccc(C)n1-c1ccccc1NC(=S)Nc1cccc(Cl)c1`, the minimal inhibitory concentration (MIC) worked out at 0.2 mg/L (≈ 0.562 µM) in the assay with Staphylococcus aureus and 0.4 mg/L (≈ 1.12 µM) against Escherichia coli.

For `CC(=O)N1N=C(c2ccc(-n3cccc3)cc2)CC1c1ccc(F)cc1` (configuration not stated), the minimum inhibitory concentration (MIC) in the assay with Staphylococcus aureus and in the assay with Escherichia coli was 12.5 mg/L (≈ 36 µM) in each case.

As for `Cc1ccc(C)n1-c1ccccc1NC(=S)Nc1ccccc1Br`, the figures for the minimal inhibitory concentration (MIC) against Staphylococcus aureus and with Escherichia coli were 1.6 mg/L (≈ 4 µM) and 0.8 mg/L (≈ 2 µM), respectively.

As for `O=C(/C=C/c1cccc(Br)c1)c1ccc(-n2cccc2)cc1`, the results for the MIC with Staphylococcus aureus and in the assay with Escherichia coli were 50 mg/L (≈ 142 µM) and 25 mg/L (≈ 71 µM), respectively.

On to `Brc1cccc(-c2cc(-c3ccc(-n4cccc4)cc3)on2)c1`, for which the minimum inhibitory concentration (MIC) in the assay with Staphylococcus aureus and with Escherichia coli was 25 mg/L (≈ 68.5 µM) throughout.

`CC(=O)N1N=C(c2ccc(-n3cccc3)cc2)CC1c1ccccc1Br` (configuration not stated): the MIC against Staphylococcus aureus amounted to 100 mg/L (≈ 245 µM); against Escherichia coli it was 50 mg/L (≈ 122 µM).

Turning to `COc1cccc(/C=C/C(=O)c2ccc(-n3cccc3)cc2)c1`, the minimum inhibitory concentration (MIC) in the assay with Staphylococcus aureus came out at 25 mg/L (≈ 82.4 µM); in the assay on Escherichia coli, 12.5 mg/L (≈ 41.2 µM).

Take `Clc1cccc(-c2cc(-c3ccc(-n4cccc4)cc3)on2)c1Cl`: the minimal inhibitory concentration (MIC) against Staphylococcus aureus came out at 50 mg/L (≈ 141 µM); with Escherichia coli, 25 mg/L (≈ 70.4 µM).

For the compound `CC(=O)N1N=C(c2ccc(-n3cccc3)cc2)CC1c1cccc(Oc2ccccc2)c1` (configuration not stated), the MIC was 100 mg/L (≈ 237 µM) against Staphylococcus aureus and 50 mg/L (≈ 119 µM) against Escherichia coli.

As for `CC(=O)N1N=C(c2ccc(-n3cccc3)cc2)CC1c1ccc(Cl)cc1` (configuration not stated), the minimum inhibitory concentration (MIC) in the assay with Staphylococcus aureus stood at 25 mg/L (≈ 68.7 µM); with Escherichia coli, 50 mg/L (≈ 137 µM).

Consider `CC(=O)N1N=C(c2ccc(-n3cccc3)cc2)CC1c1c(Cl)cccc1Cl` (configuration not stated), for which the minimum inhibitory concentration (MIC) is 25 mg/L (≈ 62.8 µM) with Staphylococcus aureus and 50 mg/L (≈ 126 µM) against Escherichia coli.

For `c1ccc(-c2cc(-c3ccc(-n4cccc4)cc3)on2)cc1`, the figures for the MIC against Staphylococcus aureus and against Escherichia coli were 50 mg/L (≈ 175 µM) and 25 mg/L (≈ 87.3 µM), respectively.

Turning to `COc1ccc(/C=C/C(=O)c2ccc(-n3cccc3)cc2)cc1`, the minimal inhibitory concentration (MIC) in the assay on Staphylococcus aureus was 25 mg/L (≈ 82.4 µM); against Escherichia coli, 12.5 mg/L (≈ 41.2 µM).

For the compound `O=C(O)c1cn(C2CC2)c2cc(N3CCNCC3)c(F)cc2c1=O` [CIPROFLOXACIN], in the assay with Staphylococcus aureus, the MIC came to 0.15 mg/L (≈ 0.453 µM).

On to `Cc1ccc(C)n1-c1ccccc1NC(=S)Nc1ccccc1`, for which the minimum inhibitory concentration (MIC) turned out to be 0.8 mg/L (≈ 2.49 µM) against Staphylococcus aureus and 0.2 mg/L (≈ 0.622 µM) with Escherichia coli.

As to `COc1ccc(C2CC(c3ccc(-n4cccc4)cc3)=NN2C(C)=O)cc1OC` (configuration not stated), the MIC was found to be 25 mg/L (≈ 64.2 µM) against Staphylococcus aureus and 12.5 mg/L (≈ 32.1 µM) in the assay on Escherichia coli.

In turn, `Oc1cc(Cl)ccc1Oc1ccc(Cl)cc1Cl` showed an inhibition in assay [1] above 99%.

For the compound `O=C(/C=C/c1ccc(F)cc1)c1ccc(-n2cccc2)cc1`, the minimal inhibitory concentration (MIC) with Staphylococcus aureus stood at 25 mg/L (≈ 85.8 µM); against Escherichia coli, 12.5 mg/L (≈ 42.9 µM).

In the case of `Fc1ccc(-c2cc(-c3ccc(-n4cccc4)cc3)on2)cc1`, the figures for the minimal inhibitory concentration (MIC) in the assay with Staphylococcus aureus and against Escherichia coli were 25 mg/L (≈ 82.1 µM) and 12.5 mg/L (≈ 41.1 µM), respectively.

`Cc1ccc(C)n1-c1ccccc1NC(=S)Nc1cccc(Br)c1`: the minimum inhibitory concentration (MIC) in the assay on Staphylococcus aureus and in the assay with Escherichia coli was 0.2 mg/L (≈ 0.5 µM) throughout.

On to `O=C(/C=C/c1ccccc1Br)c1ccc(-n2cccc2)cc1`, for which the minimum inhibitory concentration (MIC) against Staphylococcus aureus is 50 mg/L (≈ 142 µM); in the assay on Escherichia coli it was 25 mg/L (≈ 71 µM).

For `O=C(/C=C/c1cccc(Cl)c1Cl)c1ccc(-n2cccc2)cc1`, the MIC with Staphylococcus aureus came to 25 mg/L (≈ 73.1 µM); in the assay on Escherichia coli it was 50 mg/L (≈ 146 µM).

For `O=C(/C=C/c1ccccc1O)c1ccc(-n2cccc2)cc1`, the MIC in the assay on Staphylococcus aureus and in the assay with Escherichia coli was 50 mg/L (≈ 173 µM) each time.

Turning to `O=C(/C=C/c1cccc(Oc2ccccc2)c1)c1ccc(-n2cccc2)cc1`, the MIC against Staphylococcus aureus and in the assay with Escherichia coli was 50 mg/L (≈ 137 µM) in each case.

Take `COc1ccc(-c2cc(-c3ccc(-n4cccc4)cc3)on2)cc1OC`: the MIC against Staphylococcus aureus and against Escherichia coli was 25 mg/L (≈ 72.2 µM) in each case.

As to `Clc1ccc(-c2cc(-c3ccc(-n4cccc4)cc3)on2)c(Cl)c1`, the MIC in the assay on Staphylococcus aureus turned out to be 25 mg/L (≈ 70.4 µM); against Escherichia coli, 50 mg/L (≈ 141 µM).

`Brc1ccccc1-c1cc(-c2ccc(-n3cccc3)cc2)on1`: the MIC in the assay on Staphylococcus aureus and against Escherichia coli was 50 mg/L (≈ 137 µM) throughout.

On to `Cc1ccc(C)n1-c1ccccc1NC(=S)Nc1ccc(F)cc1`, for which the MIC with Staphylococcus aureus and in the assay with Escherichia coli was 0.8 mg/L (≈ 2.36 µM) in each case.

`Clc1ccccc1-c1cc(-c2ccc(-n3cccc3)cc2)on1`: the minimum inhibitory concentration (MIC) in the assay with Staphylococcus aureus and in the assay with Escherichia coli was 50 mg/L (≈ 156 µM) in each case.

Take `COc1cccc(C2CC(c3ccc(-n4cccc4)cc3)=NN2C(C)=O)c1` (configuration not stated): the minimal inhibitory concentration (MIC) with Staphylococcus aureus came out at 25 mg/L (≈ 69.6 µM); in the assay with Escherichia coli, 50 mg/L (≈ 139 µM).

For `CC(=O)N1N=C(c2ccc(-n3cccc3)cc2)CC1c1ccc(C)cc1` (configuration not stated), the minimum inhibitory concentration (MIC) came to 25 mg/L (≈ 72.8 µM) against Staphylococcus aureus and 12.5 mg/L (≈ 36.4 µM) against Escherichia coli.

Consider `CC(=O)N1N=C(c2ccc(-n3cccc3)cc2)CC1c1ccccc1Cl` (configuration not stated), for which the MIC in the assay with Staphylococcus aureus is 50 mg/L (≈ 137 µM); with Escherichia coli it was 25 mg/L (≈ 68.7 µM).

On to `O=C(/C=C/c1ccc(Cl)cc1)c1ccc(-n2cccc2)cc1`, for which the MIC with Staphylococcus aureus and against Escherichia coli was 50 mg/L (≈ 162 µM) in each case.

Turning to `CC(C)c1ccc(/C=C/C(=O)c2ccc(-n3cccc3)cc2)cc1`, the minimum inhibitory concentration (MIC) in the assay on Staphylococcus aureus and in the assay with Escherichia coli was 12.5 mg/L (≈ 39.6 µM) each time.

For `Cc1ccc(NC(=S)Nc2ccccc2-n2c(C)ccc2C)cc1`, the MIC against Staphylococcus aureus was 0.4 mg/L (≈ 1.19 µM); in the assay with Escherichia coli, 6.25 mg/L (≈ 18.6 µM).

On to `Cc1ccc(C)n1-c1ccccc1NC(=S)Nc1ccc(Cl)c(Cl)c1`, for which the MIC with Staphylococcus aureus and with Escherichia coli was 0.2 mg/L (≈ 0.512 µM) in each case. For the same compound, the inhibition in assay [1] is 13%.

For `CCn1cc(C(=O)O)c(=O)c2cc(F)c(N3CCNCC3)cc21` [NORFLOXACIN], the figures for the MIC with Staphylococcus aureus and against Escherichia coli were 2.02 mg/L (≈ 6.33 µM) and 4 mg/L (≈ 12.5 µM), respectively.

As for `O=C(/C=C/c1ccc(Cl)cc1Cl)c1ccc(-n2cccc2)cc1`, the minimal inhibitory concentration (MIC) in the assay on Staphylococcus aureus and in the assay on Escherichia coli was 50 mg/L (≈ 146 µM) throughout.

Turning to `Cc1ccc(-c2cc(-c3ccc(-n4cccc4)cc3)on2)cc1`, the MIC in the assay on Staphylococcus aureus was 25 mg/L (≈ 83.2 µM); against Escherichia coli, 12.5 mg/L (≈ 41.6 µM).

For the compound `Cc1ccc(C)n1-c1ccccc1NC(=S)Nc1ccc([N+](=O)[O-])cc1`, the MIC stood at 0.2 mg/L (≈ 0.546 µM) against Staphylococcus aureus and 0.4 mg/L (≈ 1.09 µM) against Escherichia coli.

On to `c1coc(-c2cc(-c3ccc(-n4cccc4)cc3)on2)c1`, for which the results for the minimal inhibitory concentration (MIC) with Staphylococcus aureus and with Escherichia coli were 50 mg/L (≈ 181 µM) and 25 mg/L (≈ 90.5 µM), respectively.
